Laboratory results: ChEMBL document CHEMBL4020830, “Design, Synthesis, and Evaluation of a Novel Series of Indole Sulfonamide Peroxisome Proliferator Activated Receptor (PPAR) α/γ/δ Triple Activators: Discovery of Lanifibranor, a New Antifibrotic Clinical Candidate” (J Med Chem, 2018)
Calls of active or inactive are those of the source. The rule behind the calls is not given here.

Tests used:
[1] = biological target: T1, Peroxisome proliferator-activated receptor gamma (Homo sapiens, UniProt P37231)
T1 sequence (P37231 whole entry): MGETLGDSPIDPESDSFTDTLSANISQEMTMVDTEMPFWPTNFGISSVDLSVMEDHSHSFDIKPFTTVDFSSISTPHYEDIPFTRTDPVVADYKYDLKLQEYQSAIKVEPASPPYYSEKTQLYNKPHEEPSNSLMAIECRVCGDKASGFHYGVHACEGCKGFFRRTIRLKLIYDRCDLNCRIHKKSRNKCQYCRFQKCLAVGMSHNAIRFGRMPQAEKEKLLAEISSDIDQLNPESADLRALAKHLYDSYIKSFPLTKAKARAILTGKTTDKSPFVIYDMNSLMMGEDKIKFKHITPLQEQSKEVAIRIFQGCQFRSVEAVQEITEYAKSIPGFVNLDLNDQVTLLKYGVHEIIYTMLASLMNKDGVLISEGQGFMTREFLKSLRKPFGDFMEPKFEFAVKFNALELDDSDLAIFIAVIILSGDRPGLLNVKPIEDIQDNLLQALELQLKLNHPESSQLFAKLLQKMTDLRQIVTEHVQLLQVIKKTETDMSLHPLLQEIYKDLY

[2] = biological target: T2, Peroxisome proliferator-activated receptor alpha (Mus musculus) (UniProt P23204); test: Transactivation of mouse GAL4-fused PPARalpha LBD expressed in African green monkey COS7 cells co-expressing 5Gal4 pGL3 TK Luc after overnight incubation by luciferase reporter gene assay relative to fenofibric acid; assay type: cell-based
T2 sequence (whole entry): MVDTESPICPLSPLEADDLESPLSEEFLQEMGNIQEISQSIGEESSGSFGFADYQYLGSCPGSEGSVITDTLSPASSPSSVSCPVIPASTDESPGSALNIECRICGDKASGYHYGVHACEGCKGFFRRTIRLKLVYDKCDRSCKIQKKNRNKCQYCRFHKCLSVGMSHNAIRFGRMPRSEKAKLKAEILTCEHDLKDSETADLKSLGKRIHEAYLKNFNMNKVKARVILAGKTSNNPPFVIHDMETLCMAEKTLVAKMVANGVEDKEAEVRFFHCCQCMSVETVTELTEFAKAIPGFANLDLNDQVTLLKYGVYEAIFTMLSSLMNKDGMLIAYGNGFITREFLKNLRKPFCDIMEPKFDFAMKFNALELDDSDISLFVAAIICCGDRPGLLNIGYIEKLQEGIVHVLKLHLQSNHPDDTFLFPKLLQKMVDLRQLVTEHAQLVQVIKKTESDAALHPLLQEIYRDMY
Procedure, shortened: (§1)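 Cell-based Gal-4 transactivation assay in COS-7 cells transfected with PPARα, PPARδ or PPARγ ligand-binding domain. EC50 and Emax were derived, with Emax as maximum activation in percent of control. EC50s are means of at least two independent experiments performed in triplicate.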

[3] = biological target: T1, Peroxisome proliferator-activated receptor gamma; remark: listed apart in the source
Rattus norvegicus [4] = test: Toxicity in Sprague-Dawley rat assessed as effect on plasma volume at 100 to 1000 mg/kg for 4 weeks by evans blue dye based assay; assay type: organism-based; details: in vivo, 672 h
Procedure, shortened: (§2)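 Sprague-Dawley rats were treated at 100 and 1000 mg/kg. Hematocrit and plasma volume were measured after 4 weeks and heart weight after 6 weeks. Analysis was one-way ANOVA with Dunnett's test versus control.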

Mus musculus = test: Increase in plasma adiponctin level in C57Bl6/J mouse model of CCl4-induced liver fibrosis at 3 to 30 mg/kg, po qd for 3 weeks; assay type: functional, organism-based
Procedure, shortened: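 CCl4-induced liver fibrosis mice were dosed orally once daily at 3, 10 or 30 mg/kg for 3 weeks. Controls were CCl4-vehicle, vehicle oil and saline-injected groups. Liver collagen was scored by picrosirius red staining of histological sections. Plasma triglycerides and adiponectin were also measured. Analysis was one-way ANOVA with Dunnett's test.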

[5] = biological target: T1, Peroxisome proliferator-activated receptor gamma; remark: listed apart in the source
[6] = biological target: T1, Peroxisome proliferator-activated receptor gamma; remark: listed apart in the source
[7] = biological target: T3, Peroxisome proliferator-activated receptor delta (Mus musculus, UniProt P35396); test: Transactivation of mouse GAL4-fused PPARdelta LBD expressed in African green monkey COS7 cells co-expressing 5Gal4 pGL3 TK Luc after overnight incubation by luciferase reporter gene assay; assay type: cell-based
T3 sequence (P35396 whole entry): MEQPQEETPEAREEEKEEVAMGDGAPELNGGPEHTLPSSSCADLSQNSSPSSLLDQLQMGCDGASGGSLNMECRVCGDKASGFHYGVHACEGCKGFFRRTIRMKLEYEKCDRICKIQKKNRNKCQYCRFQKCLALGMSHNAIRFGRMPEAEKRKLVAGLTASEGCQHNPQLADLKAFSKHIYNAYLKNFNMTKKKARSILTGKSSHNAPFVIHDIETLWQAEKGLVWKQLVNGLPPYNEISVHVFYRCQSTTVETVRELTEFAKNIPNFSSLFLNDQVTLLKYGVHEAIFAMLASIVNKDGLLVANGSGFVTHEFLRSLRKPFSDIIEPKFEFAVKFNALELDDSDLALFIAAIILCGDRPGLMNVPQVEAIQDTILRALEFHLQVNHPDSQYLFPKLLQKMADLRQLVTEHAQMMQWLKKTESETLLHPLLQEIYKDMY

[8] = biological target: T4, Peroxisome proliferator-activated receptor delta (Mus musculus) (UniProt P35396); test: Transactivation of mouse GAL4-fused PPARdelta LBD expressed in African green monkey COS7 cells co-expressing 5Gal4 pGL3 TK Luc after overnight incubation by luciferase reporter gene assay relative to GW501516; assay type: cell-based
T4 sequence (whole entry): T3 sequence (P35396 whole entry)
Procedure, shortened: as §1

Rattus norvegicus [9] = test: Toxicity in Sprague-Dawley rat assessed as reduction in hematocrit level at 100 to 1000 mg/kg for 4 weeks; assay type: organism-based; details: in vivo, 672 h
Procedure, shortened: as §2

Rattus norvegicus [10] = test: Toxicity in Sprague-Dawley rat assessed as effect on heart weight at 100 to 1000 mg/kg for 6 weeks; assay type: organism-based; details: in vivo, 1008 h
Procedure, shortened: as §2

[11] = biological target: T1, Peroxisome proliferator-activated receptor gamma; remark: listed apart in the source

EC50 [1]: 4110 nM
Emax [2]: 72%
EC50 [3]: 1480 nM
EC50 [5]: 1920 nM
EC50 [6]: 3270 nM
EC50 [7]: 1560 nM
Emax [8]: 131%
EC50 [11]: 3210 nM
Structure (SMILES): O=C(O)CCCc1cc2cc(Cl)ccc2n1S(=O)(=O)c1ccc2ncsc2c1 [LANIFIBRANOR]
Activity (Rattus norvegicus [4]): Non-Toxic
Activity (Mus musculus): Active
Activity (Rattus norvegicus [9]): Non-Toxic
Activity (Rattus norvegicus [10]): Non-Toxic
